Experimental data as given in PubChem BioAssay AID822 (SRMLSC, 2007).
Active and inactive are the calls of the source.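 How the source made its calls: active means half-maximal effective dose for blocking growth of human endothelial cells at most 100 µM; inactive means the rest.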

Test system: HUVEC proliferation, viability ATP luminescence
Assay: growth suppression of umbilical vein endothelial cells – cell-based, HUVEC, ATP luminescence, dose response (AID 822);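 further: cells exposed to compound for 72 h before the ATP read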
In short: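 Assay system: HUVEC primary endothelial cells, low passage (≤12); amount: 1250 HUVEC cells seeded per well; buffer or medium: EBM plus 2% FBS; read-out: percent viability relative to median untreated cell signal, EC50 via four-parameter fit; signal: luminescent ATP measurement with CellTiter-Glo reagent; schedule: 72 h exposure, 37 °C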

Compound	EC50
CCCc1nc(SCC(=O)N2CCC(Cc3ccccc3)CC2)c2c(=O)n(C)c(=O)n(C)c2n1	10.5 µM
CCOc1ccc(Nc2oc(-c3ccc(Cl)cc3)nc2C#N)cc1	> 10 µM (inactive)
c1cc2c3c(cccc3c1)NC1(CCCCCC1)N2	> 10 µM (inactive)
Cc1cc(C)c2c(c1)SC1=NC(c3ccccc3)(C(F)(F)F)NC(=O)N12 (configuration not stated)	8.47 µM
OC(C#Cc1ccccn1)c1cccs1 (configuration not stated)	4.29 µM
Cc1ccc(C(=O)c2c(C)oc3c2C(=O)C(=O)c2ccccc2-3)cc1	20 µM
COc1cccc(-c2nnc(Nc3nc4c(F)cccc4s3)o2)c1	8.57 µM
Brc1ccc(-c2csc(NNC3=NCCCCC3)n2)cc1	> 10 µM (inactive)
Cc1cccc(N2CCN(C(=O)c3ccc4nc(-c5ccco5)c(-c5ccco5)nc4c3)CC2C)c1 (configuration not stated)	9.47 µM
C#CCn1c(=NC(=O)c2ccc(Br)s2)sc2cccc(OC)c21	12.2 µM
N#Cc1nc(-c2ccc(OCc3ccccc3Cl)cc2)oc1NCCCn1ccnc1	2.55 µM
Cc1cccc(-c2nc(CN3CCCC(C(=O)NC4CCCCCC4)C3)c(C)o2)c1 (configuration not stated)	10.8 µM
O=[N+]([O-])c1cccnc1N1CCC(c2cc(-c3cccc(C(F)(F)F)c3)n[nH]2)CC1	10.6 µM
COc1ccc(-n2c(SCC(=O)Nc3sc4c(c3C#N)CCCC4)nnc2-c2ccc(O)cc2)cc1	4.32 µM
Nc1nc(-c2ccccc2)cc(-c2ccccc2O)n1	12.4 µM
CCC(CC)COC(=O)C(C#N)c1nc2ccccc2nc1N1CCN(CC)CC1 (configuration not stated)	10.2 µM
CCOC(=O)C1=C(Cc2ccc(F)cc2)C(=O)c2ccccc2C1=O	13.6 µM
CCOc1cc(C(=O)CSc2nnc(CNc3ccc(Cl)cc3)o2)ccc1NC(=O)CC	15.7 µM
Cc1ccc(-c2nnc(SCC(=O)Nc3ccccc3F)o2)cc1	19.2 µM
c1ccc2c(c1)oc1c(Nc3ccc(CN4CCOCC4)cc3)ncnc12	5.35 µM
Cc1cc2nc(C3CCN(CC4COc5ccccc5O4)CC3)[nH]c2cc1C (configuration not stated)	19.8 µM
CCOC(=O)c1ccc(NC(=O)CCc2nc(-c3ccc(C)cc3)no2)cc1	16.5 µM

Compound	EC50
CCC(=O)OCCNc1cc(Sc2nc3ccccc3s2)c2nonc2c1[N+](=O)[O-]	14.5 µM
Cc1ccc2c(c1)[nH]c1c(N3CCN(Cc4ccccc4)CC3)ncnc12	7.57 µM
CCCn1c(Nc2nc3ccccc3n2C)nc2ccccc21	3.01 µM
COCc1cc(CN2CCCC2)c(O)c2ncccc12	> 10 µM (inactive)
COc1cccc(-c2cc(C(=O)Nc3cc(C)n(Cc4ccc(Cl)cc4)n3)no2)c1	12.3 µM
FC(F)C(F)(F)C(F)(F)C(F)(F)c1cc(-c2ccccc2)n[nH]1	8.28 µM
O=C1c2[nH]nc(-c3ccccc3O)c2C(c2cccc(Cl)c2)N1Cc1ccco1 (configuration not stated)	11 µM
CCSc1nnc(NC(=O)c2ccccn2)s1	1.81 µM
COc1ccc(CNC(=O)C(C#N)c2nc3ccccc3nc2N2CCN(C)CC2)cc1 (configuration not stated)	6.92 µM
COc1ccc(C(C[N+](=O)[O-])c2c(-c3ccccc3)cc3ccccn23)cc1 (configuration not stated)	11.1 µM
Cc1cccc(C)c1OCC(=O)N=Nc1c(O)[nH]c2ccc(Br)cc12	7.15 µM
COc1ccc2nc(Nc3nc(CSc4nnnn4-c4ccccc4)cc(=O)[nH]3)nc(C)c2c1	4.49 µM
CCN(CC)CC(=O)Nc1ccc(-c2nc3cc(NC(=O)CN(CC)CC)ccc3o2)cc1	> 10 µM (inactive)
CCOc1ccc(-c2n[nH]c(C)c2Oc2ccc(OC)cc2)c(O)c1	12.4 µM
Cc1cccc(CS(=O)(=O)c2nnc([C@H](Cc3ccccc3)NC(=O)OC(C)(C)C)o2)c1	9.97 µM
CCCCC[n+]1ccn(C2=C([O-])c3ccccc3C(=O)/C2=N\S(=O)(=O)c2ccccc2)c1	6.1 µM
CCOC(=O)c1ccc(NC(=O)CCc2nc(-c3cccc(C)c3)no2)cc1	19.2 µM
Cc1oc(-c2ccccc2F)nc1CN1CCC(C(=O)NCCC2=CCCCC2)CC1	12.4 µM
COc1ccc(Cl)cc1N1CCN(CCNC(=O)Nc2ccccc2C)CC1	5.83 µM
Cc1ccc2c(c1)c1c(n2CC(O)Cn2c(C)nc3ccccc32)/C(=N\O)CCC1 (configuration not stated)	8.98 µM
COc1ccc(NC(=O)c2ccccc2NC(=O)COc2ccccc2)cc1	11.2 µM
O=c1[nH]c(Nc2nc3ccccc3o2)nc2c1CCCC2	17.3 µM

Compound	EC50
CCc1ccc2c(c1)/C(=C/C(=O)c1cccs1)C(=O)N2	7 µM
COc1ccc(Cl)c(N2CCN(CCCNC(=O)Nc3ccc(C)cc3)CC2)c1	12.3 µM
O=c1/c(=C/c2ccco2)sc2n1CN(c1cccc(Br)c1)CN=2	15.7 µM
COC(=O)c1c(C)n(-c2ccc(C)cc2)c2ccc(O)cc12	18.6 µM
COc1ccc(C(=O)Nc2ccccc2C(=O)N(Cc2ccco2)C(C(N)=O)C(C)C)cc1 (configuration not stated)	14.6 µM
CC(=O)Nc1ccc(S(=O)(=O)NC2=C(N3CCN(Cc4ccccc4)CC3)C(=O)c3ccccc3C2=O)cc1	6.68 µM
Cc1cc(C)n(-c2nc(NCCCO)c3c4c(sc3n2)CCCC4)n1	2.41 µM
O=C(NCCC1=CCCCC1)C1CCN(Cc2cnn(-c3ccccc3)c2-n2cccc2)CC1	15.1 µM
COc1ccc(Cc2nc(C(=O)Nc3ccc(Cl)cc3)cs2)cc1	19.9 µM
O=C(N/N=C/c1ccco1)c1cc(-c2ccc3ccccc3c2)n[nH]1	9.25 µM
N#C/C(=C/c1ccc(N2CCCCCC2)o1)c1ccc(F)cc1	12.6 µM
Cn1c(=O)c2c(nc(Oc3ccc4c(c3)OCO4)n2Cc2ccc(Cl)cc2)n(C)c1=O	5.33 µM
Cc1cccnc1Nc1nc(-c2ccc(O)cc2O)cs1	10.3 µM
COc1ccccc1N1C(=O)N(C(C)=O)C2C1Nc1ccccc1N2C (configuration not stated)	6.17 µM
O=S1(=O)C=C(Sc2nnc(-c3ccccc3)o2)c2ccccc21	4.25 µM
O=C1Nc2ccccc2/C1=C/C(=O)c1cccs1	7.52 µM
Cc1nc(Nc2ccc3c(c2)OCCO3)c2nnn(Cc3ccccc3Cl)c2n1	7.13 µM
CCN1CCN(c2cc(C)c3cc(NC(=O)c4ccc(OC)c(OC)c4)ccc3n2)CC1	13.6 µM
Cc1ccc(NC(=O)c2cc(NC(=O)c3ccco3)ccc2N2CCCCC2)cc1	17.9 µM
Cc1c(CCOC(=O)C2C3CC4CC(C3)CC2C4)sc[n+]1CC(=O)c1ccc(Br)cc1 (configuration not stated)	11.4 µM
Cc1ccc2c(c1)NC(=O)C(CC(=O)NCCCN1CCN(c3cc(Cl)ccc3C)CC1)O2 (configuration not stated)	7.12 µM
CC[n+]1cc(-c2ccccc2)nc(N2CCOCC2)n1	9.86 µM

Compound	EC50
O=C(Nc1ccc2c(c1)OCO2)c1cc(C2CC2)on1	6.54 µM
Cc1ccc(C(C)C)c(OCC(=O)Nc2ccc3c(c2)nc(CN2CCCC2)n3C)c1	14.6 µM
O=C(C#Cc1cccc([N+](=O)[O-])c1)c1ccccc1	20.3 µM
CNC(=O)c1ccc(-c2sc3nc(N4CCOCC4)c4c(c3c2N)CCCC4)o1	10.5 µM
Cc1cc(/C=N/n2cnnc2)c(C)n1-c1ccccc1	19.8 µM
Cc1ccc(-c2nc3cccnc3o2)cc1NC(=O)COc1ccc(C(C)(C)C)cc1	9 µM
CCOC(=O)c1sc2nc(C(C)C)c3c(c2c1N)CC(C)(C)OC3	20.8 µM
COc1ccc2c(c1)c1nc3ccccc3nc1n2CC(=O)OC(C)C	11.3 µM
Cc1cc(NC(c2cccnc2)c2ccc3cccnc3c2O)no1 (configuration not stated)	6.36 µM
COc1cc(/C=c2\s/c(=C(/C#N)C(=O)N3CCCC3)n(-c3ccccc3)c2=O)ccc1O	16.3 µM
O=C(COC(=O)c1cccnc1Nc1cccc(C(F)(F)F)c1)NCc1ccc2c(c1)OCO2	13.5 µM
CCOC(=O)c1cnc(-n2nc(C)cc2C)nc1NC1CCCCC1	0.27 µM
CC(=O)SC(C[N+](=O)[O-])c1cn(C(C)=O)c2ccccc12 (configuration not stated)	6.72 µM
CCOC(=O)c1c(C)[nH]c(C(=O)OC/C(O)=C(\C#N)c2nc3ccccc3[nH]2)c1C	11.6 µM
CCN(CCNC(=O)C1CCN(Cc2nc(-c3ccc(Cl)cc3)oc2C)CC1)c1ccccc1	5.82 µM
Cc1nn(CC(=O)Nc2ccc3c(c2)oc2ccccc23)c(=O)c2ccccc12	6.25 µM
Cc1cc(C)c2oc(-c3cccc(NC(=O)c4ccc(F)cc4)c3)nc2c1	19.3 µM
Oc1ccc(Nc2nc(-c3ccc4ccccc4c3)cs2)cc1	5.83 µM
COC(=O)Nc1ccc(S(=O)(=O)N2c3ccccc3CCC2C)cc1 (configuration not stated)	9.54 µM
Nc1c(C(=O)NCc2ccc(F)cc2)c2nc3ccccc3nc2n1CCCN1CCOCC1	10.4 µM
Cc1cc(N2CCCCC2)nc2ccc(NC(=O)c3ccc(Br)o3)cc12	17.2 µM
CC(C)COC(=O)c1ccc2c(c1O)C(=O)c1ccccc1C2=O	3.11 µM

Compound	EC50
CCN(CC)c1cc(C)c2cc(NC(=O)c3ccc(Br)o3)ccc2n1	11.3 µM
CCCc1[nH]nc2c1C(c1ccc(Br)s1)C(C#N)=C(N)O2 (configuration not stated)	8.67 µM
C=CCN1C(=Nc2cccnc2)SCC1(O)c1ccc(C)cc1 (configuration not stated)	11.2 µM
c1ccc(CC2CCN(C3=Nc4cccc5cccc3c45)CC2)cc1	3.02 µM
COC(=O)CCS(=O)(=O)c1nc(-c2ccccc2)cc(C(F)(F)F)n1	9.83 µM
CCN1CCN(c2ncc(C(=O)Nc3cc(Cl)c(OC)cc3OC)c3ccccc23)CC1	14.2 µM
N#Cc1c(NCCN)nc(NCc2ccccc2)c2c1CCN(Cc1ccccc1)C2	13.3 µM
CC(=O)Oc1ccc(N(C(C)=O)S(=O)(=O)c2cccs2)c2ccccc12	9 µM
Cc1ccccc1CS(=O)(=O)c1nnc([C@H](CC(C)C)NC(=O)OC(C)(C)C)o1	12 µM
Cc1nn2c(NCCCN(C)C)c3c(nc2c1-c1ccccc1)CCC3	12.2 µM
COc1ccccc1NC(=O)CC1C(=O)NCCN1C(=O)Nc1ccc(Cl)c(Cl)c1 (configuration not stated)	10.8 µM
CN1CCN(c2nc3ccccc3nc2C(C#N)C(=O)OC2CCCCC2)CC1 (configuration not stated)	3.87 µM
Cc1ccc(C)n1NC(=O)c1ccccc1O	> 10 µM (inactive)
O=C(Nc1nccs1)c1c(O)c2cccc3c2n(c1=O)CCC3	20.4 µM
CCOc1cc2nc(-c3ccc(OC)c(OC)c3)nc(N3CCOCC3)c2cc1OC	5.27 µM
O=C(Nc1cccc(-c2nc3ncccc3o2)c1)c1cc2ccccc2o1	14.1 µM
COc1cccc(C(=O)CSc2nnc(-c3cc(OC)cc(OC)c3)o2)c1	18.2 µM
Clc1ccc(COC(Cn2ccnc2)c2ccc(Cl)cc2Cl)cc1 (configuration not stated)	6.31 µM
CCCc1ccc(Oc2c(-c3ccc(O)c(C)c3O)n[nH]c2C)cc1	9.55 µM
